# What was measured:
# [1] = organism: Rattus norvegicus; assay: Minimum Effective Dose (MED) was measured using Food-Conflict test in rats; format: functional; conditions: read-out: MED
# In short: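 Male Lister rats on alternating schedule: five 4-min FI30 unpunished and 3-min FR5 punished components (food-motivated). Oral dosing, first at 50 mg/kg in four rats, then at decreasing doses if active until the minimum effective dose was reached.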
# [2] = target: GABA-A receptor; anion channel; assay: Inhibition of 0.6 nM [3H]flunitrazepam binding to GABA-A central benzodiazepine receptor of rat forebrain membrane
# In short: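 Rat forebrain membranes with [3H]flunitrazepam at 0.6 nM, modified Squires–Braestrup method. IC50 (nM) read from displacement curves of at least four concentrations, each in triplicate.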
# [3] = organism: Rattus norvegicus; assay: Minimum Effective Dose(MED was measured by using Licking-Conflict test in rats; format: functional; conditions: read-out: MED
# In short: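 Rats trained to stable suppression of drinking at tone onset. Each session had 1 min unpunished drinking, then a tone lasting through a 3-min punished period.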
# [4] = tested on: Mus musculus; assay: Anticonvulsant activity in CD-1 mice with 120 mg/kg of leptazol; format: functional
# In short: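 Male CD-1 mice challenged with leptazol at 120 mg/kg, following Everett and Richards. ED50 (mg/kg po) with 95% confidence limits by Litchfield–Wilcoxon where the doses allowed.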
# [5] = organism: Mus musculus; assay: Muscle relaxation in mice by using Pull-Up test; format: functional
# [6] = organism: Mus musculus; assay: Sedative/muscle relaxant effect in mice by using Rotating-Drum test; format: functional
# In short: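 Male CD-1 mice were placed on a rotating drum (3 cm diameter, 16 rev/min) 1 h after dosing. Mean time on the drum for groups of 10 was expressed as a percentage of the control group mean.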
structure (smiles),measurement,setting,value
CCCCc1c(OC)nc2nc(C(=O)c3ccccc3)cn2c1CC,minimal effective dose,[1],10 mg/kg
same,IC50,[2],0.034 µM
CCCCc1cc(OC)nc2nc(C(=O)c3ccccc3)cn12,minimal effective dose,[1],10 mg/kg
same,IC50,[2],0.34 µM
CCc1cc(OC)nc2nc(C(=O)c3ccccc3)cn12,minimal effective dose,[1],2 mg/kg
same,IC50,[2],0.295 µM
COc1ccc(C(=O)c2cn3c(cc(OC)c4ccccc43)n2)cc1,minimal effective dose,[1],> 50 mg/kg
same,IC50,[2],0.037 µM
CCCC(=O)c1cn2c(cc(OC)c3cc(CC)ccc32)n1,minimal effective dose,[1],20 mg/kg
same,IC50,[2],0.535 µM
CCCCc1ccc2c(c1)c(OC)cc1nc(C(=O)c3ccccc3)cn12,minimal effective dose,[1],10 mg/kg
same,IC50,[2],0.025 µM
CCOc1nc2nc(C(=O)c3ccccc3)cn2c2c1CSCC2,minimal effective dose,[1],> 50 mg/kg
same,IC50,[2],> 10 µM
CCCc1c(SC)nc2nc(C(=O)c3ccccc3)cn2c1CC,minimal effective dose,[1],10 mg/kg
same,IC50,[2],0.047 µM
CSc1nc2nc(C(=O)c3ccccc3)cn2c2c1CCC(C)C2 (stereo not drawn),minimal effective dose,[1],50 mg/kg
same,IC50,[2],0.076 µM
C=CCc1c(OC)nc2nc(C(=O)c3ccccc3)cn2c1CC,minimal effective dose,[1],10 mg/kg
same,IC50,[2],0.042 µM
CCCc1c(OC)nc2nc(C(=O)c3ccccc3)cn2c1CC,minimal effective dose,[1],10 mg/kg
same,IC50,[2],0.034 µM
COc1nc2nc(C(=O)c3ccccc3)cn2c2c1CSCC2,minimal effective dose,[1],20 mg/kg
same,IC50,[2],0.185 µM
CSc1cc(C)n2cc(C(=O)c3ccccc3)nc2n1,minimal effective dose,[1],5 mg/kg
same,IC50,[2],0.19 µM
COc1nc2nc(C(=O)c3ccccc3)cn2c2c1CCC(C)C2 (stereo not drawn),minimal effective dose,[1],10 mg/kg
same,IC50,[2],0.135 µM
CSc1nc2nc(C(=O)c3ccccc3)cn2c2c1CSCC2,minimal effective dose,[1],50 mg/kg
same,IC50,[2],0.024 µM
CCOc1nc2nc(C(=O)c3ccccc3)cn2c2c1CCCCC2,minimal effective dose,[1],5 mg/kg
same,IC50,[2],4 µM
O=C(Nc1nccs1)c1cn2c(n1)sc1ccccc12,IC50,[2],> 0.01 µM
CCc1ccc2c(c1)sc1nc(C(=O)c3ccccc3)cn12,IC50,[2],0.74 µM
CCC(=O)c1cn2c(cc(OC)c3cc(CC)ccc32)n1,minimal effective dose,[1],10 mg/kg
same,IC50,[2],0.135 µM
CCOC(=O)N1Cc2c(OC)nc3nc(C(=O)c4ccccc4)cn3c2C1,minimal effective dose,[1],50 mg/kg
same,IC50,[2],10 µM
COc1cc2nc(C(=O)c3ccccc3)cn2c2ccc(F)cc12,minimal effective dose,[1],10 mg/kg
same,IC50,[2],0.02 µM
CCCc1ccc2c(c1)c(OC)cc1nc(C(=O)c3ccccc3)cn12,minimal effective dose,[1],2 mg/kg
same,IC50,[2],0.016 µM
CCc1ccc2c(c1)c(OC)cc1nc(C(=O)c3ccccc3)cn12,minimal effective dose,[1],5 mg/kg
same,minimal effective dose,[3],2 mg/kg
same,ED50,[4],3.2 mg/kg
same,ED50,[5],640 mg/kg
same,IC50,[2],0.014 µM
same,ED50,[6],22.5 mg/kg
CCCOC(=O)c1cn2c(n1)sc1ccccc12,IC50,[2],0.47 µM
COc1nc2nc(C(=O)c3ccccc3)cn2c(C)c1CC1CC1,minimal effective dose,[1],10 mg/kg
same,IC50,[2],0.03 µM
CCCc1c(OC)nc2nc(C(=O)c3ccccc3)cn2c1C,minimal effective dose,[1],5 mg/kg
same,minimal effective dose,[3],5 mg/kg
same,ED50,[4],200 mg/kg
same,ED50,[5],100 mg/kg
same,IC50,[2],0.085 µM
same,ED50,[6],100 mg/kg
O=C(Nc1cccc(Cl)c1)c1cn2c(n1)sc1ccccc12,IC50,[2],> 10 µM
COc1cc2nc(C(=O)c3cccs3)cn2c2ccccc12,minimal effective dose,[1],> 50 mg/kg
same,IC50,[2],0.024 µM
CSc1nc2nc(C(=O)c3ccccc3)cn2c2c1CCCC2,minimal effective dose,[1],10 mg/kg
same,IC50,[2],0.009 µM
COc1nc2nc(C(=O)c3ccccc3)cn2c2c1CSC2,minimal effective dose,[1],> 50 mg/kg
same,IC50,[2],0.43 µM
C=CCc1c(OC)nc2nc(C(=O)c3ccccc3)cn2c1C,minimal effective dose,[1],5 mg/kg
same,minimal effective dose,[3],10 mg/kg
same,ED50,[4],54 mg/kg
same,IC50,[2],0.045 µM
same,ED50,[6],100 mg/kg
COc1nc2nc(C(=O)c3ccccc3)cn2c(C)c1OC,minimal effective dose,[1],5 mg/kg
same,IC50,[2],1 µM
CC(C)OC(=O)c1cn2c(n1)sc1ccccc12,IC50,[2],0.16 µM
CCc1ccc2c(c1)c(OC)cc1nc(C(C)=O)cn12,minimal effective dose,[1],20 mg/kg
same,IC50,[2],1.3 µM
CCOc1nc2nc(C(=O)c3ccccc3)cn2c2c1CCCC2,minimal effective dose,[1],> 50 mg/kg
same,IC50,[2],2 µM
COc1nc2nc(C(=O)c3ccccc3)cn2c2c1CCC2,minimal effective dose,[1],20 mg/kg
same,IC50,[2],0.2 µM
CCc1cn2cc(C(=O)c3ccccc3)nc2nc1OC,minimal effective dose,[1],5 mg/kg
same,IC50,[2],1.5 µM
COc1cc2nc(C(=O)c3ccccc3)cn2c2ccc(C(C)C)cc12,minimal effective dose,[1],5 mg/kg
same,IC50,[2],0.01 µM
CCOC(=O)Cc1cn2c(n1)sc1ccccc12,IC50,[2],> 0.01 µM
C=CCc1c(SC)nc2nc(C(=O)c3ccccc3)cn2c1C,minimal effective dose,[1],5 mg/kg
same,IC50,[2],0.008 µM
COc1cc2nc(C(=O)c3ccccc3)cn2c2ccc(C)cc12,minimal effective dose,[1],5 mg/kg
same,IC50,[2],0.021 µM
O=C(O)c1cn2c(n1)sc1ccccc12,IC50,[2],> 0.01 µM
CCCCc1c(OC)nc2nc(C(=O)c3ccccc3)cn2c1C,minimal effective dose,[1],2 mg/kg
same,IC50,[2],0.042 µM
CCc1ccc2c(c1)c(OC)c(C)c1nc(C(=O)c3ccccc3)cn12,minimal effective dose,[1],2 mg/kg
same,IC50,[2],0.007 µM
COc1cc2nc(C(=O)c3ccccc3)cn2c2ccccc12,minimal effective dose,[1],5 mg/kg
same,IC50,[2],0.057 µM
O=C(OC1CCCCC1)c1cn2c(n1)sc1ccccc12,IC50,[2],7.1 µM
COc1cc2nc(C(=O)c3ccccc3)cn2c2cc(C)c(C)cc12,minimal effective dose,[1],5 mg/kg
same,IC50,[2],0.1 µM
CSc1nc2nc(C(=O)c3ccccc3)cn2c2c1CCC2,minimal effective dose,[1],2 mg/kg
same,IC50,[2],0.035 µM
CCc1c(OC)nc2nc(C(=O)c3ccccc3)cn2c1CC,minimal effective dose,[1],2 mg/kg
same,IC50,[2],0.107 µM
CCc1ccc2c(c1)c(OC)c(CC)c1nc(C(=O)c3ccccc3)cn12,minimal effective dose,[1],20 mg/kg
same,IC50,[2],0.135 µM
COC(=O)c1cn2c(n1)sc1ccccc12,IC50,[2],0.06 µM
CCOC(=O)c1cn2c(n1)sc1ccccc12,IC50,[2],0.12 µM
O=C(OCc1ccccc1)c1cn2c(n1)sc1ccccc12,IC50,[2],0.05 µM
CCSc1nc2nc(C(=O)c3ccccc3)cn2c2c1CCC2,minimal effective dose,[1],50 mg/kg
same,IC50,[2],1.85 µM
CCOC(=O)c1cn2c(n1)sc1cc(CC)ccc12,IC50,[2],4 µM
COc1nc2nc(C(=O)c3ccccc3)cn2c2c1CCCC2,minimal effective dose,[1],5 mg/kg
same,minimal effective dose,[3],5 mg/kg
same,ED50,[4],100 mg/kg
same,ED50,[5],500 mg/kg
same,IC50,[2],0.061 µM
same,ED50,[6],200 mg/kg
CCCc1cc(OC)nc2nc(C(=O)c3ccccc3)cn12,minimal effective dose,[1],1 mg/kg
same,IC50,[2],0.535 µM
CC1(C)COC(c2cn3c(n2)sc2ccccc23)=N1,IC50,[2],> 10 µM
O=C(c1ccccc1)c1cn2c(n1)sc1ccccc12,IC50,[2],0.085 µM
COc1nc2nc(C(=O)c3ccccc3)cn2c2c1CCCCC2,minimal effective dose,[1],10 mg/kg
same,IC50,[2],0.125 µM
COc1cc(C)n2cc(C(=O)c3ccccc3)nc2n1,minimal effective dose,[1],5 mg/kg
same,IC50,[2],0.8 µM
CCOc1nc2nc(C(=O)c3ccccc3)cn2c2c1CCC2,minimal effective dose,[1],50 mg/kg
same,IC50,[2],> 10 µM
COc1cc2nc(C(=O)c3ccc(C)cc3)cn2c2ccccc12,minimal effective dose,[1],> 50 mg/kg
same,IC50,[2],0.019 µM
CCc1ccc2c(c1)c(OC)cc1nc(C(=O)c3ccccn3)cn12,minimal effective dose,[1],5 mg/kg
same,IC50,[2],0.009 µM
CCCc1cc(SC)nc2nc(C(=O)c3ccccc3)cn12,minimal effective dose,[1],10 mg/kg
same,IC50,[2],0.089 µM
COc1cc2nc(C(=O)c3ccc(Cl)cc3)cn2c2ccccc12,minimal effective dose,[1],> 50 mg/kg
same,IC50,[2],0.096 µM
CNC1=Nc2ccc(Cl)cc2C(c2ccccc2)=[N+]([O-])C1 [CHLORDIAZEPOXIDE],minimal effective dose,[1],5 mg/kg
same,minimal effective dose,[3],2 mg/kg
same,ED50,[4],1.9 mg/kg
same,ED50,[5],16 mg/kg
same,ED50,[6],6.8 mg/kg
